In general, ILS refers to the gain in survival time of treated over control animals, in per cent. Higher therefore signals a large benefit in survival.

Results on 2 molecules are retold here after ChEMBL document CHEMBL1124291, “New actinomycin D analogues as superior chemotherapeutic agents against primary and advanced colon tumors and colon xenografts in nude mice” (J Med Chem, 1988).

Test [1] relates to B16. The test can be described thus: In vivo antitumor activity against B16 melanoma cells at a optimal dose 300 ug/Kg /inj measured as %ILS (%increase life span). It is filed as functional. The conditions noted are these: Mus musculus. The gist of the method:
(§1)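 BDF1 mice in groups of nine were implanted ip on day 0 with 0.2 mL of 1:5 (w/v) B16 melanoma brei; drugs were given ip. Survival is reported as median survival time in days with range, and as %ILS, with survivors counted on day 65 out of total injected.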

For test [2], the system named is B16. The test can be described thus: In vivo antitumor activity against B16 melanoma cells at dose 300 ug/Kg /inj measured as Mean survival time (MST). In kind it is functional, Mus musculus. The gist of the method:
as §1

Test [3] relates to P388. The test can be described thus: Antitumor activity against P388/S (AMD sensitive) in male BDF1 mice measured as optimal dose at dose 1.0-5.0 mg/Kg/inj, ip.
Test [4] concerns P388. The test can be described thus: Antitumor activity against P388/ADR (adriamycin resistant), in male BDF1 mice measured as optimal dose at dose 1.0-5.0 mg/Kg/inj, ip.

Turning to `Cc1nc2c(C(=O)N[C@@H]3C(=O)N[C@H](C(C)C)C(=O)N4CCC[C@H]4C(=O)N(C)CC(=O)N(C)[C@@H](C(C)C)C(=O)O[C@@H]3C)c3nc4c(C(=O)N[C@@H]5C(=O)N[C@H](C(C)C)C(=O)N6CCC[C@H]6C(=O)N(C)CC(=O)N(C)[C@@H](C(C)C)C(=O)O[C@@H]5C)c(N)c(=O)c(C)c-4oc3c(C)c2o1`, the ILS at 0.3 mg/kg in the test on B16 [1] was found to be 124%. The MST in the test with B16 [2] was determined as 65.

Consider `CO[C@@]12[C@H](COC(N)=O)C3=C(C(=O)C(C)=C(N)C3=O)N1C[C@@H]1N[C@@H]12` [MITOMYCIN], for which the optimal dose with P388 [3] and with P388 [4] was 3 mg/kg in each case.
